The source made the active and inactive calls. No cut-off for these calls is given here.
Key:
[1] = system: Rattus norvegicus; experiment: Anticonvulsant activity against subcutaneous metrazole-induced seizures in albino Sprague-Dawley rat at 300 mg/kg, ip after 4 hrs; assay type: functional, organism-based; set-up: dose 300 mg/kg
[2] = system: Mus musculus; experiment: Anticonvulsant activity against subcutaneous metrazole-induced seizures in albino CF1 mouse at 300 mg/kg, ip after 0.5 hrs; assay type: functional, organism-based; set-up: dose 300 mg/kg
Summary of the method: (§1)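 Subcutaneous Metrazol seizure test under the NINDS ASP, using ip dosing to mice, typically at 300 mg/kg. Protection was assessed at 0.5 and 4 h.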

[3] = system: Rattus norvegicus; experiment: Anticonvulsant activity in po dosed albino Sprague-Dawley rat seizure model assessed as protection against hind limb extension by MES test; assay type: functional; settings: Hindlimb
Summary of the method: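 MES seizure protection was tested in Sprague Dawley rats dosed orally, through the NINDS ASP. The ED50 is expressed in mg/kg.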

[4] = system: Rattus norvegicus; experiment: Protective index, ratio of TD50 for po dosed albino Sprague-Dawley rat to ED50 for po dosed albino Sprague-Dawley rat; assay type: functional
Summary of the method: (§2)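 Protective index was calculated as TD50/ED50 for the same species and route: mouse ip (rotorod TD50, MES ED50) and rat po.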

[5] = system: Rattus norvegicus; experiment: Anticonvulsant activity against subcutaneous metrazole-induced seizures in albino Sprague-Dawley rat at 300 mg/kg, ip after 0.5 hrs; assay type: functional, organism-based; set-up: dose 300 mg/kg
[6] = system: Mus musculus; experiment: Anticonvulsant activity in ip dosed albino CF1 mouse seizure model assessed as protection against hind limb extension by MES test; assay type: functional; settings: albino CF1, Hindlimb
Summary of the method: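 Maximal electroshock seizure test run by the NINDS ASP (Stables and Kupferberg procedures). Compounds were given intraperitoneally to mice, and the ED50 for seizure protection is reported in mg/kg.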

[7] = system: Mus musculus; experiment: Anticonvulsant activity against subcutaneous metrazole-induced seizures in albino CF1 mouse at 300 mg/kg, ip after 4 hrs; assay type: functional, organism-based; set-up: dose 300 mg/kg; summary of the method: as §1
[8] = system: Rattus norvegicus; experiment: Anticonvulsant activity against in ip dosed albino Sprague-Dawley rat hippocampal kindled seizure model assessed as decrease in seizures after 0.5 hrs; assay type: functional; settings: Hippocampus
Summary of the method: (§3)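 Rats were given compounds intraperitoneally in the rapid hippocampal kindling model under the NINDS ASP. Racine seizure score and after-discharge duration (sec) were recorded before and after dosing. Where determined, ED50 (mg/kg) is given with an interval.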

[9] = system: Mus musculus; experiment: Protective index, ratio of TD50 for ip dosed albino CF1 mouse to ED50 for ip dosed albino CF1 mouse; assay type: functional; summary of the method: as §2
[10] = Neurological toxicity in ip dosed albino CF1 mouse assessed as neurological impairment by rotarod test; assay type: organism-based; settings: in vivo
Summary of the method: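 Neurological impairment was measured with the rotorod test in mice dosed intraperitoneally. The median dose (TD50, mg/kg) was determined only for compounds with significant MES activity.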

[11] = system: Rattus norvegicus; experiment: Anticonvulsant activity against in ip dosed albino Sprague-Dawley rat hippocampal kindled seizure model assessed as after-discharge duration after 0.5 hrs; assay type: functional, Hippocampus; summary of the method: as §3
[12] = Behavioral toxicity in po dosed albino Sprague-Dawley rat; assay type: organism-based; settings: in vivo
Summary of the method: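 Behavioral toxicity was recorded as observed effects in rats after oral administration, within the NINDS ASP screen.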

SMILES	Activity [1]	Activity [2]	ED50 [3]	PI [4]	Activity [5]	ED50 [6]	Activity [7]	ED50 [8]	PI [9]	TD50 [10]	Time [11]	TD50 [12]
COC[C@@H](NC(C)=O)C(=O)NCc1ccc(I)cc1	inactive	inactive	12 mg/kg	>43	inactive	16 mg/kg	inactive	12 mg/kg	2.6	41 mg/kg	0 s	> 500 mg/kg
COCC#Cc1ccc(CNC(=O)[C@@H](COC)NC(C)=O)cc1	inactive	inactive	18 mg/kg	5.5	inactive	10 mg/kg	inactive	–	1.5	15 mg/kg	–	100 mg/kg
COC[C@@H](NC(C)=O)C(=O)NCc1ccc(Cl)cc1	inactive	inactive	1 mg/kg	>200	inactive	5 mg/kg	inactive	–	5.6	28 mg/kg	2 s	> 200 mg/kg
O=C1NC(=O)C(c2ccccc2)(c2ccccc2)N1 [PHENYTOIN]	inactive	inactive	–	–	inactive	–	inactive	–	–	–	51 s	–
COCc1ccc(CNC(=O)[C@@H](COC)NC(C)=O)cc1	inactive	inactive	–	>11	inactive	73 mg/kg	inactive	87 mg/kg	2.3	–	12 s	> 500 mg/kg
CCCc1ccc(CNC(=O)[C@@H](COC)NC(C)=O)cc1	inactive	inactive	< 30 mg/kg	–	inactive	8.5 mg/kg	inactive	–	1.5	13 mg/kg	–	> 30 mg/kg
COC[C@@H](NC(C)=O)C(=O)NCc1ccc(OC(F)(F)F)cc1	inactive	inactive	1.7 mg/kg	37	inactive	3.6 mg/kg	inactive	–	3.6	13 mg/kg	–	63 mg/kg
COC[C@@H](NC(C)=O)C(=O)NCc1ccccc1 [LACOSAMIDE]	inactive	inactive	–	>130	inactive	–	inactive	–	6	–	0 s	> 500 mg/kg
COC[C@@H](NC(C)=O)C(=O)NCc1cccc(F)c1	inactive	inactive	–	>58	inactive	–	inactive	–	6.7	–	–	> 400 mg/kg
COC[C@@H](NC(C)=O)C(=O)NCc1ccc(N=[N+]=[N-])cc1	inactive	inactive	–	>64	inactive	8.4 mg/kg	inactive	6 mg/kg	–	–	0 s	> 250 mg/kg
COC[C@@H](NC(C)=O)C(=O)NCc1ccc(Br)cc1	inactive	inactive	4.9 mg/kg	61	inactive	8.7 mg/kg	inactive	–	3.5	30 mg/kg	–	300 mg/kg
C=Cc1ccc(CNC(=O)[C@@H](COC)NC(C)=O)cc1	inactive	inactive	7.6 mg/kg	>20	inactive	3.5 mg/kg	inactive	–	4.6	16 mg/kg	0 s	–
COC[C@@H](NC(C)=O)C(=O)NCc1ccc(C)cc1	inactive	inactive	8.1 mg/kg	>62	inactive	11 mg/kg	inactive	–	3	31 mg/kg	–	> 500 mg/kg
COCCCc1ccc(CNC(=O)[C@@H](COC)NC(C)=O)cc1	inactive	inactive	–	>32	inactive	20 mg/kg	inactive	–	3.1	62 mg/kg	21 s	> 500 mg/kg
COC[C@@H](NC(C)=O)C(=O)NCc1ccc(F)cc1	inactive	inactive	–	>48	inactive	–	inactive	–	6.7	–	–	125 mg/kg
CCCC(CCC)C(=O)[O-].[Na+] [VALPROATE SODIUM]	inactive	inactive	–	–	inactive	270 mg/kg	inactive	210 mg/kg	–	–	–	–
COC[C@@H](NC(C)=O)C(=O)NCc1ccc(C#N)cc1	inactive	inactive	> 30 mg/kg	–	inactive	150 mg/kg	inactive	–	>3.3	> 500 mg/kg	–	> 30 mg/kg
